According to ChEMBL document CHEMBL1142435, “Two-step synthesis of achiral dispiro-1,2,4,5-tetraoxanes with outstanding antimalarial activity, low toxicity, and high-stability profiles” (J Med Chem, 2008):

Assays:
Plasmodium falciparum [1] = assay: Antimalarial activity against Plasmodium falciparum GC03; type: functional, organism-based
Plasmodium falciparum [2] = assay: Antimalarial activity against Plasmodium falciparum HB3; type: functional, organism-based
Plasmodium falciparum [3] = assay: Antimalarial activity against Plasmodium falciparum DD2; type: functional, organism-based
Plasmodium falciparum [4] = assay: Antimalarial activity against Plasmodium falciparum TM4; type: functional, organism-based
Plasmodium falciparum [5] = assay: Antimalarial activity against Plasmodium falciparum V1/S; type: functional, organism-based; conditions: V1S
Plasmodium falciparum [6] = assay: Antimalarial activity against Plasmodium falciparum PH3; type: functional, organism-based
Plasmodium falciparum [7] = assay: Antimalarial activity against Plasmodium falciparum K1; type: functional, organism-based
Plasmodium falciparum [8] = assay: Antimalarial activity against Plasmodium falciparum 3D7; type: functional, organism-based
[9] = Chemical stability assessed as endoperoxide recovery after 4 hrs by iron degradation study; type: physicochemical; conditions: read-out: Stability
Summary of the method: (§1)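 Endoperoxide (1.0 equiv FeBr₂) was held in THF for 4, 8, 24 or 48 h. The residue was purified by flash column chromatography, and the percent recovery of starting endoperoxide was calculated.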

[10] = Chemical stability assessed as endoperoxide recovery after 24 hrs by iron degradation study; type: physicochemical; conditions: read-out: Stability; summary of the method: as §1
[11] = Chemical stability assessed as endoperoxide recovery after 48 hrs by iron degradation study; type: physicochemical; conditions: read-out: Stability; summary of the method: as §1
[12] = Chemical stability assessed as endoperoxide recovery after 8 hrs by iron degradation study; type: physicochemical; conditions: read-out: Stability; summary of the method: as §1
Salmonella typhimurium [13] = assay: Genotoxicity against Salmonella Typhimurium TA 1535/pSK1002 assessed as induction of umu operon expression in presence of rat liver S9 fraction; type: toxicity, organism-based; conditions: salmonella enterica subsp. enterica serovar typhimurium
Summary of the method: (§2)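 SOS/umu assay with rat liver S9-mix for metabolic activation. Tester strains carry plasmid pSK1002 with a umuC-lacZ fusion, and induced β-galactosidase activity is the read-out. Positive controls checked strain response. The highest concentration tested was 50 µM.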

[14] = Chemical stability in dichloromethane assessed as tetraoxane recovery after 7 days; type: physicochemical; conditions: read-out: Stability
Salmonella typhimurium [15] = assay: Genotoxicity against Salmonella Typhimurium TA 1535/pSK1002 assessed as induction of umu operon expression; type: toxicity, organism-based; conditions: salmonella enterica subsp. enterica serovar typhimurium
[16] = Therapeutic index, ratio of TOX50 for rat H9c(2-1) cells to IC50 Plasmodium falciparum 3D7
Summary of the method: (§3)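 TOX₅₀ came from resazurin reduction, with single full dose-response curves over 10 independent concentrations. The index is TOX₅₀ divided by the IC₅₀ against the P. falciparum 3D7 isolate.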

[17] = Therapeutic index, ratio of TOX50 for rat L6 cells to IC50 Plasmodium falciparum 3D7; type: cell-based; summary of the method: as §3
[18] = Chemical stability in phosphate buffer assessed as tetraoxane recovery at pH 7.4 after 16 hrs; type: physicochemical; conditions: read-out: Stability
[19] = Cytotoxicity against human […] cells by resazurin reduction assay; type: cell-based; conditions: read-out: TC50 (the source's name)
Summary of the method: (§4)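 Cytotoxicity was read by resazurin reduction. A single full dose-response curve was built from 10 independent drug concentrations to give TOX₅₀.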

Salmonella typhimurium [20] = assay: Genotoxicity against Salmonella Typhimurium NM2009 assessed as induction of umu operon expression; type: toxicity, organism-based; conditions: salmonella enterica subsp. enterica serovar typhimurium
[21] = Chemical stability in water assessed as tetraoxane recovery after 7 days; type: physicochemical; conditions: read-out: Stability
[22] = Cytotoxicity against african green monkey Vero cells by resazurin reduction assay; type: cell-based; conditions: chlorocebus sabaeus, read-out: TC50 (the source's name); summary of the method: as §4
[23] = Therapeutic index, ratio of TOX50 for human […] cells to IC50 Plasmodium falciparum 3D7; type: cell-based; summary of the method: as §3
[24] = Therapeutic index, ratio of TOX50 for african green monkey (Cercopithecus aethiops) Vero cells to IC50 Plasmodium falciparum 3D7; type: cell-based; summary of the method: as §3
[25] = Cytotoxicity against rat H9c(2-1) cells by resazurin reduction assay; type: cell-based; conditions: read-out: TC50 (the source's name); summary of the method: as §4
[26] = Cytotoxicity against human MRC5 cells by resazurin reduction assay; type: cell-based; conditions: read-out: TC50 (the source's name); summary of the method: as §4
Salmonella typhimurium [27] = assay: Genotoxicity against Salmonella Typhimurium NM2009 assessed as induction of umu operon expression in presence of rat liver S9 fraction; type: toxicity, organism-based; conditions: salmonella enterica subsp. enterica serovar typhimurium; summary of the method: as §2
[28] = Cytotoxicity against rat L6 cells by resazurin reduction assay; type: cell-based; conditions: read-out: TC50 (the source's name); summary of the method: as §4
[29] = Therapeutic index, ratio of TOX50 for human MRC5 cells to IC50 Plasmodium falciparum 3D7; type: cell-based; summary of the method: as §3
[30] = Chemical stability in dichloromethane in presence of formic acid assessed as tetraoxane recovery after 7 days; type: physicochemical; conditions: dichloromethane with formic acid; read-out: Stability
Plasmodium falciparum [31] = assay: Antimalarial activity against Plasmodium falciparum
Plasmodium berghei = assay: Antimalarial activity against Plasmodium berghei ANKA infected mice (Mus musculus) by peroral dose; type: functional; conditions: po

CCN(CC)Cc1cc(Nc2ccnc3cc(Cl)ccc23)ccc1O
IC50 (Plasmodium falciparum [1]): 4.5 nM | IC50 (Plasmodium falciparum [2]): 5.9 nM | IC50 (Plasmodium falciparum [3]): 6.1 nM | IC50 (Plasmodium falciparum [4]): 6.4 nM | IC50 (Plasmodium falciparum [5]): 7.7 nM | IC50 (Plasmodium falciparum [6]): 4.7 nM | IC50 (Plasmodium falciparum [7]): 10.2 nM

O=S(=O)(c1ccc(Cl)cc1)N1CCC2(CC1)OOC1(OO2)C2CC3CC(C2)CC1C3
IC50 (Plasmodium falciparum [8]): 22.7 nM

CS(=O)(=O)N1CCC2(CC1)OOC1(CCCCCCCCCCC1)OO2
IC50 (Plasmodium falciparum [8]): 27.8 nM

O=S(=O)(c1ccc(C(F)(F)F)cc1)N1CCC2(CC1)OOC1(OO2)C2CC3CC(C2)CC1C3
IC50 (Plasmodium falciparum [8]): 20.7 nM

O=C(N1CCOCC1)N1CCC2(CC1)OOC1(OO2)C2CC3CC(C2)CC1C3
IC50 (Plasmodium falciparum [8]): 4.7 nM

O=S(=O)(CC(F)(F)F)N1CCC2(CC1)OOC1(OO2)C2CC3CC(C2)CC1C3
IC50 (Plasmodium falciparum [8]): 14.3 nM

O=C(CCc1ccc(S(=O)(=O)N2CCC3(CC2)OOC2(OO3)C3CC4CC(C3)CC2C4)cc1)NCCCCNc1ccc([N+](=O)[O-])c2nonc12
IC50 (Plasmodium falciparum [8]): 16 nM

O=S(=O)(c1ccccc1)N1CCC2(CC1)COC1(OO2)C2CC3CC(C2)CC1C3 (centres undefined)
remaining at 4 h [9]: 96.8% | remaining at 24 h [10]: 56.7% | remaining at 48 h [11]: 43.2% | remaining at 8 h [12]: 84.9%

CC(C)S(=O)(=O)N1CCC2(CC1)OOC1(OO2)C2CC3CC(C2)CC1C3
IC50 (Plasmodium falciparum [8]): 5.87 nM

CCS(=O)(=O)N1CCC2(CC1)OOC1(OO2)C2CC3CC(C2)CC1C3
Activity (Salmonella typhimurium [13]): 0.98 | IC50 (Plasmodium falciparum [1]): 3 nM | remaining at 168 h [14]: 96.2% | IC50 (Plasmodium falciparum [2]): 3.8 nM | IC50 (Plasmodium falciparum [8]): 5.55 nM | Activity (Salmonella typhimurium [15]): 1.03 | IC50 (Plasmodium falciparum [3]): 3 nM | TI [16]: > 9090 | TI [17]: 5640 | IC50 (Plasmodium falciparum [4]): 2.4 nM | remaining at 16 h [18]: 93.2% | IC50 (Plasmodium falciparum [5]): 2.7 nM | CC50 [19]: > 50000 nM | Activity (Salmonella typhimurium [20]): 1.07 | remaining at 168 h [21]: 97.8% | CC50 [22]: > 50000 nM | TI [23]: > 9090 | TI [24]: > 9090 | CC50 [25]: > 50000 nM | CC50 [26]: > 50000 nM | Activity (Salmonella typhimurium [27]): 0.95 | CC50 [28]: 31000 nM | IC50 (Plasmodium falciparum [6]): 1.9 nM | TI [29]: > 9090 | IC50 (Plasmodium falciparum [7]): 3 nM | remaining at 168 h [30]: 92.3%

CS(=O)(=O)N1CCC2(CC1)OOC1(OO2)C2CC3CC(C2)CC1C3
IC50 (Plasmodium falciparum [8]): 10.2 nM

O=S(=O)(c1ccccc1)N1CCC2(CC1)OOC1(CCCCCCCCCCC1)OO2
IC50 (Plasmodium falciparum [8]): 131 nM

CCS(=O)(=O)N1C2CCC1CC1(C2)OOC2(OO1)C1CC3CC(C1)CC2C3 (centres undefined)
IC50 (Plasmodium falciparum [8]): 60.6 nM

O=S(=O)(c1ccccc1)N1CCC2(CC1)OCC1(OO2)C2CC3CC(C2)CC1C3 (centres undefined)
IC50 (Plasmodium falciparum [8]): > 1000 nM

O=S(=O)(C1CC1)N1CCC2(CC1)OOC1(OO2)C2CC3CC(C2)CC1C3
Activity (Salmonella typhimurium [13]): 0.99 | IC50 (Plasmodium falciparum [8]): 3.52 nM | Activity (Salmonella typhimurium [15]): 1.05 | TI [16]: > 14300 | TI [17]: > 14300 | CC50 [19]: > 50000 nM | Activity (Salmonella typhimurium [20]): 1.09 | CC50 [22]: > 50000 nM | TI [23]: > 14300 | TI [24]: > 14300 | CC50 [25]: > 50000 nM | CC50 [26]: > 50000 nM | Activity (Salmonella typhimurium [27]): 1.07 | CC50 [28]: > 50000 nM | TI [29]: > 14300

O=S(=O)(c1ccccc1)N1CCC2(CC1)OOC1(O2)C2CC3CC(C2)CC1C3 (centres undefined)
IC50 (Plasmodium falciparum [8]): 4.98 nM | remaining at 4 h [9]: 11% | remaining at 24 h [10]: 2.6% | remaining at 48 h [11]: 0% | remaining at 8 h [12]: 9%

O=S(=O)(c1ccc(F)cc1)N1CCC2(CC1)OOC1(OO2)C2CC3CC(C2)CC1C3
IC50 (Plasmodium falciparum [8]): 16.7 nM

O=S(=O)(c1ccccc1)N1CCC2(CC1)OOC1(OO2)C2CC3CC(C2)CC1C3
IC50 (Plasmodium falciparum [8]): 5.46 nM | remaining at 4 h [9]: 88.7% | remaining at 24 h [10]: 72% | remaining at 48 h [11]: 69% | remaining at 8 h [12]: 80.5%

O=C(CC1CCC2(CC1)OOC1(OO2)C2CC3CC(C2)CC1C3)N1CCOCC1 (centres undefined)
Activity (Salmonella typhimurium [13]): 0.98 | Activity (Salmonella typhimurium [15]): 1.04 | Activity (Salmonella typhimurium [20]): 1.22 | IC50 (Plasmodium falciparum [31]): 5.2 nM | Activity (Salmonella typhimurium [27]): 1.02

CC(C)S(=O)(=O)N1CCC2(CC1)OOC1(CCCCCCCCCCC1)OO2
IC50 (Plasmodium falciparum [8]): 86.4 nM

CCS(=O)(=O)N1CCC2(CC1)OOC1(CCCCCCCCCCC1)OO2
IC50 (Plasmodium falciparum [8]): 29.1 nM

C[C@H]1[C@H](OC(=O)CCC(=O)O)O[C@@H]2OC3(C)CC[C@H]4[C@H](C)CC[C@@H]1[C@@]24OO3 (single isomer, unassigned) [SODIUM ARESUNATE]
IC50 (Plasmodium falciparum [8]): 0.6 nM | IC50 (Plasmodium falciparum [7]): 0.7 nM

Nc1ccc2cc3ccccc3cc2c1 [2-AMINOANTHRACENE]
Activity (Salmonella typhimurium [13]): 7.34 | Activity (Salmonella typhimurium [15]): 1.1 | Activity (Salmonella typhimurium [20]): 1.08 | Activity (Salmonella typhimurium [27]): 6.09

C[C@@H]1CC[C@H]2[C@@H](C)C(=O)O[C@@H]3O[C@@]4(C)CC[C@@H]1[C@]32OO4 [ARTEMISININ]
IC50 (Plasmodium falciparum [8]): 9.2 nM | ED50 (Plasmodium berghei): 8.42 mg/kg
